This is an account of results in ChEMBL document CHEMBL4346701, “Synthesis and biological evaluation of tryptophan-derived rhodanine derivatives as PTP1B inhibitors and anti-bacterial agents” (Eur J Med Chem, 2019).

The target of experiment [1] is T1, Tyrosine-protein phosphatase non-receptor type 2 (Homo sapiens, UniProt P17706).
T1 sequence (P17706 whole entry): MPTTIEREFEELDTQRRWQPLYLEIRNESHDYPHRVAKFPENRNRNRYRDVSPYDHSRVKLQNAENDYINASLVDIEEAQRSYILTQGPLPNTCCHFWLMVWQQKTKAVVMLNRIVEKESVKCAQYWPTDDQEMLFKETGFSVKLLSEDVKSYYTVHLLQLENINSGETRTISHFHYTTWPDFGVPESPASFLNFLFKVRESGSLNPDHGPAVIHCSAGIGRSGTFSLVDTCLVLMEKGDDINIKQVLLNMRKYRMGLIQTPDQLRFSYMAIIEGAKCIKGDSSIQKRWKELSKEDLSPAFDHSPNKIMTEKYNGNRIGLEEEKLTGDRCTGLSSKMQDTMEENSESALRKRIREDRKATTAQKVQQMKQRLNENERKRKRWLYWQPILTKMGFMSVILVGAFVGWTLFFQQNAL
As to the kind of experiment: Inhibition of human recombinant GST-tagged TCPTP (catalytic domain […] residues) expressed in Escherichia coli BL21 (DE3) using pNPP as substrate measured for 2 mins by colorimetric analysis.

Experiment [2] concerns Staphylococcus aureus. Put plainly: Antibacterial activity against Quinolone-resistant Staphylococcus aureus CCARM 3519 assessed as reduction in bacterial cell growth incubated for 24 hrs by ELISA. It is filed as functional. Particulars: CCARM 3519, 24 h. Put shortly: (§1)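 MICs determined by serial dilution in 96-well microtiter plates. The strain panel included Gram-positive S. aureus strains and multidrug-resistant clinical isolates. Gatifloxacin, moxifloxacin, norfloxacin and oxacillin served as antibacterial positive controls.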

Experiment [3] has as its target T2, Tyrosine-protein phosphatase non-receptor type 1 (Homo sapiens, UniProt P18031).
T2 sequence (P18031 whole entry): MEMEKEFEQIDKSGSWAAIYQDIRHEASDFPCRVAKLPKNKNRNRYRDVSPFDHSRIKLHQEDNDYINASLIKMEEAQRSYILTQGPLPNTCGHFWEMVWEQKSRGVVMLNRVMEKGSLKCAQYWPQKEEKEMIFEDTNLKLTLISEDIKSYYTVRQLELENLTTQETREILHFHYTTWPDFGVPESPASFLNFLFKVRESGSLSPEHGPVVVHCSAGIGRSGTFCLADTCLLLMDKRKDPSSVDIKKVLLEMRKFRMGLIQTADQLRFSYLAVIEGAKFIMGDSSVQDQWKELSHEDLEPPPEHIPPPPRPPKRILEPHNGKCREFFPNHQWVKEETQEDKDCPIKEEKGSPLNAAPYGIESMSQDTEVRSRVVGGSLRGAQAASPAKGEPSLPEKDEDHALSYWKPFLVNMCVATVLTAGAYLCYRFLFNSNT
As to the kind of experiment: Inhibition of human recombinant GST-tagged PTP1B expressed in Escherichia coli BL21 (DE3) using pNPP as substrate measured for 2 mins by colorimetric analysis.

The subject of another experiment is Streptococcus mutans. Put plainly: Antibacterial activity against Streptococcus mutans KCTC3289 assessed as reduction in bacterial cell growth incubated for 24 hrs by ELISA. It is filed as functional. Particulars: KCTC3289, 24 h. The method, boiled down: (§2)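 MIC determined by serial dilution in 96-well microtiter plates. Strains used were E. coli 1924 and P. aeruginosa 2742 (Gram-negative), S. mutans 3289 (Gram-positive) and the fungus C. albicans 7535. Gatifloxacin, moxifloxacin, norfloxacin and oxacillin served as antibacterial reference agents, and fluconazole as the antifungal reference.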

The species entered for experiment [4] is Homo sapiens. As to the kind of experiment: Selectivity ratio of IC50 for human recombinant GST-tagged TCPTP to IC50 for human recombinant GST-tagged PTP1B.
Experiment [5] deals with Tyrosine-protein phosphatase non-receptor type 6 (Homo sapiens, UniProt P29350). As to the kind of experiment: Inhibition of human recombinant GST-tagged SHP1 (catalytic domain 244 to 570 residues) expressed in Escherichia coli BL21 (DE3) using pNPP as substrate measured for 2 mins by colorimetric analysis. Put shortly: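 pNPP hydrolysis assay. IC50 was derived by regression analysis and given as mean ± SD of three replications.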

Experiment [6] concerns Staphylococcus aureus. As to the kind of experiment: Antibacterial activity against Staphylococcus aureus KCTC209 assessed as reduction in bacterial cell growth incubated for 24 hrs by ELISA. It is filed as functional. Particulars: KCTC209, 24 h. Put shortly: as §1
On the technique in general: An ELISA detects its analyte on a solid surface through an enzyme-linked reagent.

For experiment [7], the system named is Staphylococcus aureus. As to the kind of experiment: Antibacterial activity against Methicillin-resistant Staphylococcus aureus CCARM 3506 assessed as reduction in bacterial cell growth incubated for 24 hrs by ELISA. It is filed as functional. To be noted: CCARM 3506, 24 h. Put shortly:
as §1

The species named for experiment [8] is Homo sapiens. Put plainly: Selectivity ratio of IC50 for human recombinant GST-tagged SHP1 to IC50 for human recombinant GST-tagged PTP1B.
Experiment [9] deals with Staphylococcus aureus. As to the kind of experiment: Antibacterial activity against Staphylococcus aureus KCTC503 assessed as reduction in bacterial cell growth incubated for 24 hrs by ELISA. The experiment is classed as functional. To be noted: KCTC503, 24 h. The method, boiled down:
as §1

Experiment [10] has as its system Staphylococcus aureus. As to the kind of experiment: Antibacterial activity against Methicillin-resistant Staphylococcus aureus CCARM 3167 assessed as reduction in bacterial cell growth incubated for 24 hrs by ELISA. It is filed as functional. To be noted: CCARM 3167, 24 h. Put shortly:
as §1

In another experiment the test system is Candida albicans. As to the kind of experiment: Antifungal activity against Candida albicans 7535 assessed as reduction in bacterial cell growth incubated for 24 hrs by ELISA. The experiment is classed as functional. To be noted: Candida albicans, 7535, 24 h. Put shortly:
as §2

In the next experiment the test system is Escherichia coli. Put plainly: Antibacterial activity against Escherichia coli 1924 assessed as reduction in bacterial cell growth incubated for 24 hrs by ELISA. The experiment is classed as functional. To be noted: Escherichia coli, 1924, 24 h. Put shortly: as §2
Experiment [11] concerns Staphylococcus aureus. As to the kind of experiment: Antibacterial activity against Quinolone-resistant Staphylococcus aureus CCARM 3505 assessed as reduction in bacterial cell growth incubated for 24 hrs by ELISA. It is filed as functional. To be noted: CCARM 3505, 24 h. Put shortly: as §1
Experiment [12] has as its system Staphylococcus aureus. Put plainly: Antibacterial activity against Staphylococcus aureus RN4220 assessed as reduction in bacterial cell growth incubated for 24 hrs by ELISA. The experiment is classed as functional. Particulars: RN4220, 24 h. Put shortly:
as §1

Another experiment deals with Pseudomonas aeruginosa. Put plainly: Antibacterial activity against Pseudomonas aeruginosa 2742 assessed as reduction in bacterial cell growth incubated for 24 hrs by ELISA. Particulars: Pseudomonas aeruginosa, 2742, 24 h. The experiment is classed as functional. Put shortly: as §2

In brackets after ≈: the same amount, converted by molar mass.

Sequence of Tyrosine-protein phosphatase non-receptor type 6 (P29350 whole entry, the tested form may be a part): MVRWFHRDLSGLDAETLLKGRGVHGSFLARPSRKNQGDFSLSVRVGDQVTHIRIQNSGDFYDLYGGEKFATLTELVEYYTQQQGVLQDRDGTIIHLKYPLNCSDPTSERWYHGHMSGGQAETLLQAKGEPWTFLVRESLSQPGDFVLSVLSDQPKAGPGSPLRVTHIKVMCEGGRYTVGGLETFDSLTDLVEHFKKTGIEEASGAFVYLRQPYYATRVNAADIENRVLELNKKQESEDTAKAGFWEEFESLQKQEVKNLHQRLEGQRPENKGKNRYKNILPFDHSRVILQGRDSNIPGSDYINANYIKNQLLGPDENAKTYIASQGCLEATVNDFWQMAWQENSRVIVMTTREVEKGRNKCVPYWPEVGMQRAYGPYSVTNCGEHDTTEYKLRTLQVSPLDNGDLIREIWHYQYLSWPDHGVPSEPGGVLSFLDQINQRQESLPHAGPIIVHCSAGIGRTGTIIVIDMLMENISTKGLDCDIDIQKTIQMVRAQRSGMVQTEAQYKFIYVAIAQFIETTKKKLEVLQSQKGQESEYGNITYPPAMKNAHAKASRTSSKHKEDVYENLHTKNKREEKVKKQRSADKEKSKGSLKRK

As to `Cc1ccc(COc2ccc3cc(/C=C4\SC(=S)N(C(Cc5c[nH]c6ccccc56)C(=O)O)C4=O)ccc3c2)cc1` (stereo not drawn), the IC50 (as a rule, the midpoint of a concentration-inhibition curve) in experiment [1] was found to be 1690 nM; in experiment [3] it was 640 nM; in experiment [5] it was 3990 nM. Further, the MIC – broadly, the least concentration at which growth counts as inhibited – came out at 2 µg/mL (≈ 3.46 µM) with Staphylococcus aureus [2]; 2 µg/mL (≈ 3.46 µM) in the experiment with Streptococcus mutans; 2 µg/mL (≈ 3.46 µM) in the experiment with Staphylococcus aureus [6]; 8 µg/mL (≈ 13.8 µM) in the experiment on Staphylococcus aureus [7]; 2 µg/mL (≈ 3.46 µM) with Staphylococcus aureus [9]; 2 µg/mL (≈ 3.46 µM) in the experiment on Staphylococcus aureus [10]. Besides, the MIC in the experiment with Candida albicans is above 64 µg/mL; in the experiment with Escherichia coli, 2 µg/mL (≈ 3.46 µM); with Staphylococcus aureus [11] it was 2 µg/mL (≈ 3.46 µM); with Staphylococcus aureus [12], 2 µg/mL (≈ 3.46 µM); with Pseudomonas aeruginosa, above 64 µg/mL. Moreover, the figures for the Ratio IC50 in the experiment filed under Homo sapiens [4] and in the experiment filed under Homo sapiens [8] were 2 to 3 and 3 to 6, respectively.

Take `O=C(O)C(Cc1c[nH]c2ccccc12)N1C(=O)/C(=C/c2ccc3cc(OCc4ccc(Cl)cc4Cl)ccc3c2)SC1=S` (stereo not drawn): the results for the IC50 in experiment [1], in experiment [3] and in [5] were 1830 nM, 540 nM and 2950 nM, respectively. Moreover, the MIC in the experiment with Staphylococcus aureus [2] came out at 8 µg/mL (≈ 12.6 µM); in the experiment with Streptococcus mutans, 4 µg/mL (≈ 6.31 µM); in the experiment on Staphylococcus aureus [6], 4 µg/mL (≈ 6.31 µM); in the experiment with Staphylococcus aureus [7] it was 8 µg/mL (≈ 12.6 µM); with Staphylococcus aureus [9], 4 µg/mL (≈ 6.31 µM); in the experiment with Staphylococcus aureus [10] it was 4 µg/mL (≈ 6.31 µM). Moreover, the MIC in the experiment on Candida albicans was above 64 µg/mL; with Escherichia coli, 8 µg/mL (≈ 12.6 µM); with Staphylococcus aureus [11], 4 µg/mL (≈ 6.31 µM); in the experiment with Staphylococcus aureus [12] it was 2 µg/mL (≈ 3.16 µM); with Pseudomonas aeruginosa, above 64 µg/mL. In addition, the Ratio IC50 in the experiment filed under Homo sapiens [4] fell in the range of 2 to 3; in the experiment listed under Homo sapiens [8], 3 to 6.

For `O=C(O)C(Cc1c[nH]c2ccccc12)N1C(=O)/C(=C/c2ccc3cc(OCc4ccc(Br)cc4)ccc3c2)SC1=S` (stereo not drawn), the IC50 in [1] turned out to be 780 nM; in [3] it was 360 nM; in experiment [5] it was 1110 nM. Besides, the MIC with Staphylococcus aureus [2] turned out to be 4 µg/mL (≈ 6.22 µM); in the experiment on Streptococcus mutans it was 8 µg/mL (≈ 12.4 µM); in the experiment on Staphylococcus aureus [6], 2 µg/mL (≈ 3.11 µM); in the experiment with Staphylococcus aureus [7] it was 4 µg/mL (≈ 6.22 µM); with Staphylococcus aureus [9], 4 µg/mL (≈ 6.22 µM); with Staphylococcus aureus [10], 4 µg/mL (≈ 6.22 µM). Moreover, the MIC in the experiment with Candida albicans was above 64 µg/mL; in the experiment with Escherichia coli it was 8 µg/mL (≈ 12.4 µM); with Staphylococcus aureus [11], 4 µg/mL (≈ 6.22 µM); in the experiment on Staphylococcus aureus [12], 2 µg/mL (≈ 3.11 µM); with Pseudomonas aeruginosa it was above 64 µg/mL. The Ratio IC50 in the experiment filed under Homo sapiens [4] lay within 2 to 3; in the experiment listed under Homo sapiens [8], 3 to 6.
